Activity calls are given as the source filed them. The calls are words filed in the database; no cut-off is given here.

Data set [1] relates to Mus musculus. In words: Toxicity in Swiss albino mouse assessed as hyperactivity up to 2000 mg/kg, po measured from 5 hrs post-dose to 14 days relative to untreated-control. Type of data set: organism-based. Details: dose 2000 mg/kg, route oral. The conditions noted are these: in vivo. In a few lines: (§1)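 Acute toxicity followed WHO and OECD guidelines. Male Albino-Swiss mice received single oral doses increasing up to 2000 mg/kg. Behaviour (disorientation, hyperactivity, piloerection, hyperventilation) was observed from 5 h after dosing and then daily until day 14. LD50 was estimated by nonlinear regression of % deaths against dose.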

Data set [2] deals with Mus musculus. Description: Neurotoxicity in Swiss albino mouse assessed as alteration in motor activity at 30 mg/kg, po administered 60 mins prior to testing measured for 5 mins by open field test relative to untreated-control. Format: toxicity, organism-based. Details: dose 30 mg/kg, route oral. As to conditions: in vivo. A digest of the protocol:
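Male Albino-Swiss mice, n = 6, received 30 mg/kg p.o. or vehicle. Sixty minutes after dosing, each mouse was placed alone in a chamber whose floor was divided into 50 squares of 5 × 5 cm. Squares crossed were counted over 5 min.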

Data set [3] in a line: Toxicity in po dosed Swiss albino mouse. Type of data set: organism-based. As to conditions: in vivo. In a few lines: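 Acute oral toxicity per WHO and OECD guidelines. Male Albino-Swiss mice (20–24 g), 6 per group, held at 20 ± 2 °C on a 12 h light/dark cycle. Given single oral doses rising to 2000 mg/kg, as a suspension in 5% ethyl acetate at 5 mL/kg. Behaviour watched from 5 h after dosing, then daily to day 14. LD50 from nonlinear regression of percent deaths against dose.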

For data set [4], the system named is Mus musculus. Description: Antinociceptive activity in Swiss albino mouse assessed as inhibition of acetic-acid induced abdominal writhing at 30 mg/kg, po administered prior to acetic-acid challenge measured after 30 mins relative to untreated-control. Type of data set: functional. As to conditions: Abdomen, 0.5 h. A digest of the protocol:
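Male Albino-Swiss mice (20-24 g), n = 6, were pretreated orally at 30 mg/kg in 5% ethyl acetate vehicle (5 mL/kg). Writhing was induced with 1.2% (v/v) acetic acid i.p. Writhes (abdominal contraction, body stretching, hind-limb extension) were counted for 30 min starting immediately after injection and compared with the control group. ANOVA/Bonferroni, P < 0.05.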
In general terms: An intraperitoneal irritant provokes the stretching counted in writhing tests.

Data set [5] deals with Mus musculus. In words: Toxicity in Swiss albino mouse assessed as hyperventilation up to 2000 mg/kg, po measured from 5 hrs post-dose to 14 days relative to untreated-control. Type of data set: organism-based. Details: dose 2000 mg/kg, route oral. As to conditions: in vivo. A digest of the protocol: as §1
In data set [6] the test system is Mus musculus. Description: Toxicity in Swiss albino mouse assessed as piloerection up to 2000 mg/kg, po measured from 5 hrs post-dose to 14 days relative to untreated-control. Type of data set: organism-based. Details: dose 2000 mg/kg, route oral. The conditions noted are these: in vivo. In a few lines:
as §1

Data set [7] relates to Mus musculus. In words: Toxicity in Swiss albino mouse assessed as disorientation up to 2000 mg/kg, po measured from 5 hrs post-dose to 14 days relative to untreated-control. Format: organism-based. Details: dose 2000 mg/kg, route oral. As to conditions: in vivo. A digest of the protocol:
as §1

The test system of data set [8] is Mus musculus. Description: Antinociceptive activity in Swiss albino mouse assessed as increase in tail-flick latency at 30 mg/kg, po measured up to 120 mins relative to untreated-control. Type of data set: functional, organism-based. Details: dose 30 mg/kg. A digest of the protocol:
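Male Albino-Swiss mice (20-24 g), n = 6 per group, given 30 mg/kg p.o. as a suspension in 5% ethyl acetate vehicle (5 mL/kg). Tail-flick latency was measured every 20 min: two pre-dose readings were averaged as baseline, then six post-dose readings. Results are expressed as % increase over baseline and as AUC from 20-120 min. ANOVA with Bonferroni test, P < 0.05.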
(Hot-plate and tail-flick tests time the reaction to a heat stimulus.)

The subject of data set [9] is Mus musculus. In words: Neurotoxicity in Swiss albino mouse assessed as alteration in motor activity at 30 mg/kg, po administered 60 mins prior to testing measured for 5 mins by rotarod test relative to untreated-control. Details: dose 30 mg/kg, route oral. Type of data set: toxicity, organism-based. As to conditions: in vivo. A digest of the protocol:
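Mice were trained twice the day before to stay 5 min on a rotarod turning at 10 rev/min. Twenty-four hours later they received 30 mg/kg p.o. or vehicle. Sixty minutes after dosing they were placed on the roller for 5 min, and the number of falls was recorded as the neurological deficit.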

The test system of data set [10] is Mus musculus. In words: Antinociceptive activity in mouse assessed as inhibition of acetic-acid induced abdominal writhing at 50 mg/kg administered 60 mins prior to acetic-acid challenge. As to conditions: Abdomen. Format: functional.

For the molecule `O=C(O)[C@H]1CCC[C@@H](c2ccc3ccccc3c2)O1`, the Activity entry in [1], in data set [2], in [5], in data set [6], in [7] and in [9] was “Non-toxic” throughout. The 50% lethal dose (LD50) (commonly the dose at which mortality reaches 50%) in [3] was > 2000 mg/kg. For the same molecule, the inhibition in vivo (in general, the share of the control response that was lost under treatment) at 30 mg/kg in [4] was determined as 43.1%. Further, in data set [8], the outcome was Active.

Regarding `CC[C@@H]1CCC[C@H](C(=O)O)O1` (racemic), the Activity entry in [1], in data set [2], in [5], in data set [6], in [7] and in [9] was “Non-toxic” throughout. Moreover, the LD50 in [3] was > 2000 mg/kg. Also, in [4], the inhibition in vivo at 30 mg/kg was 14.1%. Moreover, the outcome in data set [8] was Active. The inhibition in vivo at 50 mg/kg in data set [10] was 15%.

In the case of `O=C(O)[C@H]1CCC[C@@H](c2cccc3ccccc23)O1` (relative stereo), the Activity entry in data set [1], in [2], in data set [5], in data set [6], in [7] and in [9] was “Non-toxic” in each case. In addition, in [3], the LD50 was > 2000 mg/kg. The inhibition in vivo at 30 mg/kg in data set [4] worked out at 49%. Also, the result in data set [8] was Active.

With `OC[C@H]1CCC[C@@H](c2ccc3ccccc3c2)O1` (relative stereo), the Activity entry in [1], in data set [2], in data set [5], in data set [6], in data set [7] and in data set [9] was “Non-toxic” each time. Also, in data set [3], the 50% lethal dose (LD50) is > 2000 mg/kg. Further, in data set [4], the inhibition in vivo at 30 mg/kg came out at 55.7%. The result in [8] was Active.

On to `OC[C@H]1CCC[C@@H](c2cccc3ccccc23)O1` (relative stereo), for which the Activity entry in [1], in [2], in data set [5], in data set [6], in data set [7] and in data set [9] was “Non-toxic” throughout. The LD50 in data set [3] is > 2000 mg/kg. For the same molecule, the inhibition in vivo at 30 mg/kg in data set [4] turned out to be 39.2%. In data set [8], the outcome was Active.

As for `CC(C)C(=O)OC[C@H]1C[C@@H](Cl)C[C@@H](c2ccc3ccccc3c2)O1` (relative stereo), the Activity result in data set [1], in data set [2], in data set [5], in data set [6], in data set [7] and in data set [9] was “Non-toxic” each time. Further, in data set [3], the LD50 is > 2000 mg/kg. For the same molecule, the inhibition in vivo at 30 mg/kg in data set [4] stood at 44.4%. For the same molecule, the result in data set [8] was Active.

Turning to `CC(C)C(=O)OC[C@H]1C[C@@H](Cl)C[C@@H](c2cccc3ccccc23)O1` (relative stereo), the Activity result in [1], in data set [2], in data set [5], in data set [6], in [7] and in data set [9] was “Non-toxic” throughout. In addition, the median lethal dose (LD50) in data set [3] was > 2000 mg/kg. Further, the inhibition in vivo at 30 mg/kg in data set [4] turned out to be 38.4%. The result in [8] was Active.

Regarding `OC[C@H]1C[C@@H](Cl)C[C@@H](c2ccc3ccccc3c2)O1` (relative stereo), the Activity entry in data set [1], in [2], in data set [5], in [6], in [7] and in [9] was “Non-toxic” in each case. Besides, in data set [3], the LD50 is > 2000 mg/kg. The inhibition in vivo at 30 mg/kg in data set [4] is 46.6%. In addition, the outcome in [8] was Active.

Turning to `OC[C@H]1C[C@@H](Cl)C[C@@H](c2cccc3ccccc23)O1` (relative stereo), the Activity result in data set [1], in data set [2], in data set [5], in data set [6], in data set [7] and in data set [9] was “Non-toxic” each time. Further, the LD50 in [3] was > 2000 mg/kg. Also, the inhibition in vivo at 30 mg/kg in data set [4] stood at 87.5%. The outcome in [8] was Active.

Take `O=C(O)[C@H]1C[C@@H](Cl)C[C@@H](c2ccc3ccccc3c2)O1` (relative stereo): the Activity entry in data set [1], in data set [2], in [5], in [6], in [7] and in [9] was “Non-toxic” throughout. The 50% lethal dose (LD50) in [3] was > 2000 mg/kg. Also, the inhibition in vivo at 30 mg/kg in data set [4] was 28.1%. Further, in [8], the outcome was Active.

For the molecule `O=C(O)[C@H]1C[C@@H](Cl)C[C@@H](c2cccc3ccccc23)O1` (relative stereo), the Activity entry in data set [1], in [2], in data set [5], in data set [6], in [7] and in data set [9] was “Non-toxic” in each case. In data set [3], the 50% lethal dose (LD50) was > 2000 mg/kg. Also, the inhibition in vivo at 30 mg/kg in data set [4] came out at 54.4%. Besides, the outcome in [8] was inactive.

The record behind these values is ChEMBL document CHEMBL2150887, “Design, Prins-cyclization reaction promoting diastereoselective synthesis of 10 new tetrahydropyran derivatives and in vivo antinociceptive evaluations” (Eur J Med Chem, 2012).
